Active and inactive are the calls of the source. No cut-off for these calls is given here.
Assays:
[1] = molecular target: T1, Signal transducer and activator of transcription 3 (Mus musculus, UniProt P42227); experiment: Inhibition of STAT3 phosphorylation in mouse BMOL-NT cells assessed as change in nuclear phosphorylated STAT3 level at 10 uM incubated for 6 hrs by immunofluorescence assay relative to control; assay type: subcellular, Nucleus; design: scale not given: the % may be the effect or the level left
Summary of the method: (§1)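 BMOL cells in supplemented Williams' E medium were treated 6 h with compound or 0.1% DMSO vehicle. Fixed in 4% PFA, permeabilised with 0.1% Triton X-100, blocked, then incubated 18 h with anti-phospho-p65, -Akt or -STAT3, then secondary antibody 1 h and Hoechst. High-content imaging of per-cell intensity and nuclear:whole-cell ratio. Mean of two experiments, SD.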

[2] = Selectivity for antiproliferative activity against mouse BMOL-T cells over mouse BMOL-NT cells at 26 uM measured every 4 hrs for 3 days by IncuCyte zoom live cell analysis; details: time 3 day
[3] = molecular target: T1, Signal transducer and activator of transcription 3; experiment: Inhibition of STAT3 phosphorylation in mouse BMOL-NT cells assessed as change in phosphorylated STAT3 level at 10 uM incubated for 6 hrs by immunofluorescence assay relative to control; assay type: cell-based; design: scale not given: the % may be the effect or the level left; summary of the method: as §1
Transcription factor p65 [4] = molecular target: T2, Transcription factor p65 (Mus musculus, UniProt Q04207); experiment: Inhibition of NFkB p65 phosphorylation in mouse BMOL-NT cells assessed as change in phosphorylated p65 level at 10 uM incubated for 6 hrs by immunofluorescent assay relative to control; assay type: cell-based; design: scale not given: the % may be the effect or the level left; summary of the method: as §1
Transcription factor p65 [5] = molecular target: T2, Transcription factor p65; experiment: Inhibition of NFkB p65 nuclear translocation in mouse BMOL-NT cells assessed as change in nuclear p65 level at 10 uM incubated for 6 hrs by immunofluorescent assay relative to control; assay type: subcellular, Nucleus; design: scale not given: the % may be the effect or the level left; summary of the method: as §1
BMOL-T [6] = experiment: Inhibition of Akt phosphorylation in mouse BMOL-T cells assessed as change in nuclear phosphorylated Akt level at 10 uM incubated for 6 hrs by immunofluorescent assay relative to control; assay type: subcellular; design: scale not given: the % may be the effect or the level left; details: Nucleus; summary of the method: as §1
[7] = Antiproliferative activity against mouse BMOL-NT cells assessed as cell growth inhibition at >10 uM measured every 4 hrs for 3 days by IncuCyte zoom live cell analysis; assay type: cell-based; details: 72 h, time 3 day
[8] = molecular target: Signal transducer and activator of transcription 3 (Mus musculus) (UniProt P42227); experiment: Inhibition of STAT3 phosphorylation in mouse BMOL-T cells assessed as change in phosphorylated STAT3 level at 10 uM incubated for 6 hrs by immunofluorescence assay relative to control; assay type: cell-based; design: scale not given: the % may be the effect or the level left; summary of the method: as §1
BMOL-T [9] = experiment: Antimigratory activity against mouse BMOL-T cells assessed as inhibition of cell migration at 10 uM incubated for 24 hrs by scratch wound healing assay; assay type: functional, cell-based
Summary of the method: (§2)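 Wound healing in BMOL-T cells plated at 20,000/well in supplemented Williams' E medium and grown 24 h. Wounds made with a Woundmaker, then medium replaced with fresh medium holding compound or 0.1% DMSO vehicle. Live-cell imaging every 2 h over 24 h, read as average wound width (µm). n = 3, SEM.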

[10] = Antiproliferative activity against mouse BMOL-NT cells assessed as cell growth inhibition at 14 to 26 uM measured every 4 hrs for 3 days by IncuCyte zoom live cell analysis; assay type: cell-based; details: 72 h, dose 14-26 µM, time 3 day
[11] = (§3) Antiproliferative activity against mouse BMOL-T cells assessed as minimum concentration required for cell growth inhibition measured every 4 hrs for 3 days by IncuCyte zoom live cell analysis; assay type: functional; details: time 3 day
Summary of the method: (§4)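 Dose series for BMOL-T proliferation: cells plated at 1000/well, compound added from 2× solutions (final 0.1% DMSO), imaged every 4 h for 3 days. Doubling time from the log-phase linear part of a log confluence vs time curve, expressed as % change over vehicle. n = 3, SEM.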

BMOL-T [12] = experiment: as §3; assay type: functional; details: time 3.0 day; summary of the method: as §4
BMOL-T [13] = experiment: Effect on STAT3 expression in mouse BMOL-T cells at 10 uM by AlphaLISA assay; assay type: functional, cell-based
Summary of the method: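 AlphaLISA in BMOL-T cells treated at 10 µM with 0.1% DMSO vehicle as control. Read as normalised fluorescence for total STAT3, or as the ratio of total STAT3 to p-STAT3. n ≥ 3, SEM. Significance by ANOVA with Dunnett's test.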

[14] = Antiproliferative activity against mouse BMOL-T cells assessed as cell growth inhibition at 10 uM measured every 4 hrs for 3 days by IncuCyte zoom live cell analysis relative to control; assay type: functional; details: 72 h, time 3 day
[15] = molecular target: Signal transducer and activator of transcription 3 (Mus musculus) (UniProt P42227); experiment: Inhibition of STAT3 phosphorylation in mouse BMOL-T cells assessed as change in nuclear phosphorylated STAT3 level at 10 uM incubated for 6 hrs by immunofluorescence assay relative to control; assay type: subcellular; design: scale not given: the % may be the effect or the level left; details: Nucleus; summary of the method: as §1
[16] = Inhibition of Akt phosphorylation in mouse BMOL-NT cells assessed as change in nuclear phosphorylated Akt level at 10 uM incubated for 6 hrs by immunofluorescent assay relative to control; assay type: subcellular, Nucleus; design: scale not given: the % may be the effect or the level left; summary of the method: as §1
[17] = molecular target: Transcription factor p65 (Mus musculus) (UniProt Q04207); experiment: Inhibition of NFkB p65 phosphorylation in mouse BMOL-T cells assessed as change in phosphorylated p65 level at 10 uM incubated for 6 hrs by immunofluorescent assay relative to control; assay type: cell-based; design: scale not given: the % may be the effect or the level left; summary of the method: as §1
[18] = Selectivity for antiproliferative activity against mouse BMOL-T cells over mouse BMOL-NT cells at 10 uM measured every 4 hrs for 3 days by IncuCyte zoom live cell analysis; details: time 3 day
[19] = Inhibition of Akt phosphorylation in mouse BMOL-NT cells assessed as change in phosphorylated Akt level at 10 uM incubated for 6 hrs by immunofluorescent assay relative to control; assay type: cell-based; design: scale not given: the % may be the effect or the level left; summary of the method: as §1
[20] = molecular target: Transcription factor p65 (Mus musculus) (UniProt Q04207); experiment: Inhibition of NFkB p65 nuclear translocation in mouse BMOL-T cells assessed as change in nuclear p65 level at 10 uM incubated for 6 hrs by immunofluorescent assay relative to control; assay type: subcellular; design: scale not given: the % may be the effect or the level left; details: Nucleus; summary of the method: as §1
[21] = Antimigratory activity against mouse BMOL-T cells assessed as inhibition of cell migration at 10 uM incubated for 16 hrs by scratch wound healing assay relative to control; assay type: functional; summary of the method: as §2
BMOL-T [22] = experiment: Inhibition of Akt phosphorylation in mouse BMOL-T cells assessed as change in phosphorylated Akt level at 10 uM incubated for 6 hrs by immunofluorescent assay relative to control; assay type: cell-based; design: scale not given: the % may be the effect or the level left; summary of the method: as §1

Signal transducer and activator of transcription 3 (Mus musculus), sequence (P42227 whole entry): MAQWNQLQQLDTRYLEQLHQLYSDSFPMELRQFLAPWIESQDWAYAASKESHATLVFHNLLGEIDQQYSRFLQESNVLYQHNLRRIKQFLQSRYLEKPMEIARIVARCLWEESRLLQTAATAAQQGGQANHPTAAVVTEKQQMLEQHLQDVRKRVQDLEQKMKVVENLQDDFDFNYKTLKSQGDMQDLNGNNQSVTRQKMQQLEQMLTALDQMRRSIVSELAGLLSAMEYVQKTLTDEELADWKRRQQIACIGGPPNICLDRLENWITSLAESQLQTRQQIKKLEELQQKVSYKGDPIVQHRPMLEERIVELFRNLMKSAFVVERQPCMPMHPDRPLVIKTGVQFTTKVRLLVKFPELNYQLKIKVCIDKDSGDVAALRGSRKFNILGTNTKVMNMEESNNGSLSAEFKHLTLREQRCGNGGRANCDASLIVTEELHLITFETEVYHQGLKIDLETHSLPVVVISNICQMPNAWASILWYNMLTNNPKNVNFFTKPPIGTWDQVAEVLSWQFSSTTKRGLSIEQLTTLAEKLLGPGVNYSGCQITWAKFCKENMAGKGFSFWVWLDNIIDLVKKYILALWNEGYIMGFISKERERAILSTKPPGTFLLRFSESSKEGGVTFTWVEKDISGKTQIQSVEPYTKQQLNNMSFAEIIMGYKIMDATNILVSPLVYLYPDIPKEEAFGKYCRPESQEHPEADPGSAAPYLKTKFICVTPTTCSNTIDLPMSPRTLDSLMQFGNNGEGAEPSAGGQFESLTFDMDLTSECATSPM
T1 sequence (P42227 whole entry): as above
Transcription factor p65 (Mus musculus), sequence (Q04207 whole entry): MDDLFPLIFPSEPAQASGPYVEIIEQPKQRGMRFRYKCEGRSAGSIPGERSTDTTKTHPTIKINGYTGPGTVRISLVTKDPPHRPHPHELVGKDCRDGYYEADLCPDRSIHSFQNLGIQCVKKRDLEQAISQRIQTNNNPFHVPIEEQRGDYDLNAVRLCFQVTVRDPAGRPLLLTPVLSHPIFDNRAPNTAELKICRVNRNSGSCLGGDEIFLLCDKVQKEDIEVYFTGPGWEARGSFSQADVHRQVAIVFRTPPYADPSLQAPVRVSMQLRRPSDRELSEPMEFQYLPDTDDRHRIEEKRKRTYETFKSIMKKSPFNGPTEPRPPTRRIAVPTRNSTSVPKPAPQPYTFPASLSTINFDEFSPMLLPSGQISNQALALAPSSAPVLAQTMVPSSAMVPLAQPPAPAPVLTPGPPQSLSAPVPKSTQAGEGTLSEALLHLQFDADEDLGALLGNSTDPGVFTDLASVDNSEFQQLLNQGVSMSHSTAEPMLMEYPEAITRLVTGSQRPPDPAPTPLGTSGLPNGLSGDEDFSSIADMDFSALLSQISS
T2 sequence (Q04207 whole entry): as above

Activity [1]: -8% | Activity [3]: -5% | Activity (Transcription factor p65 [4]): 0% | Activity (Transcription factor p65 [5]): 11% | Activity (BMOL-T [6]): -19% | Activity [8]: -22% | Activity [15]: -16% | Activity [16]: -25% | Activity [17]: -13% | Activity [19]: 0% | Activity [20]: -23%
Structure (SMILES): CC(C)(C)c1ccc(Sc2cccc3c2C(=O)N(C2CCC(=O)NC2=O)C3=O)cc1 (configuration not stated)
Selectivity ratio [2]: 9 | Activity [7]: Toxic | Activity (BMOL-T [9]): Active | Activity [10]: Toxic | MAC [11]: <6 µM | Activity (BMOL-T [12]): Dose-Dependent Effect | Activity (BMOL-T [13]): inactive | inhibition at 10 µM [14]: 36% | Selectivity ratio [18]: 9 | inhibition at 10 µM [21]: 80% | Activity (BMOL-T [22]): -3%

Source: ChEMBL document CHEMBL4814031, “In pursuit of a selective hepatocellular carcinoma therapeutic agent: Novel thalidomide derivatives with antiproliferative, antimigratory and STAT3 inhibitory properties” (Eur J Med Chem, 2021)
